ChEMBL document CHEMBL2406953, “Bioactive constituents of Indigofera spicata” (J Nat Prod, 2013)
Calls of active or inactive are those of the source.

What was measured:
[1] = Cytotoxicity against mouse Hepa-1c1c7 cells; assay type: functional, cell-based
[2] = Chemopreventive index, ratio of IC50 for mouse Hepa1c1c7 cells to CD for quinone reductase in mouse Hepa1c1c7 cells
Mus musculus [3] = species on record: Mus musculus; test: Induction of quinone reductase in mouse Hepa1c1c7 cells; assay type: cell-based
Outline: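 Phase II enzyme induction was measured in murine Hepa 1c1c7 hepatoma cells by a standard quinone reductase procedure. L-sulforaphane served as the positive control. Values are CD, the concentration that doubles quinone reductase activity, given as mean ± SD of three independent experiments.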

[4] = Selectivity ratio of IC50 for human CCD-112CoN cells to IC50 for human HT29 cells; assay type: ADME, cell-based, HT-29; details: CCD-112CoN cells versus HT29 cells, read-out: Ratio IC50
Outline: (§1)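 Normal colon CCD-112CoN cells tested by SRB assay alongside HT-29; IC50 (50% growth inhibition) as mean ± SD of triplicate; paclitaxel positive control; fold selectivity = IC50 in CCD-112CoN divided by IC50 in HT-29.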

HT-29 [5] = test: Cytotoxicity against human HT-29 cells after 72 hrs by SRB assay; assay type: functional, cell-based; details: HT-29, 72 h
Outline: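 HT-29 colon cancer cells, sulforhodamine B assay, 72 h; paclitaxel positive control; IC50 defined as concentration inhibiting 50% cell growth, mean ± SD from a triplicate.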

[6] = Cytotoxicity against human CCD-112CoN cells by SRB assay; assay type: cell-based; outline: as §1
HT-29 [7] = test: Antitumor activity against human HT-29 cells in hollow fiber implanted in immunodeficient NCr nu/nu mouse assessed as reduction in cell growth at 0.5 to 2 mg/kg, ip qd
Mus musculus [8] = test: Toxicity in immunodeficient NCr nu/nu mouse at 0.5 to 2 mg/kg, ip qd; assay type: organism-based; set-up: dose 0.5-2 mg/kg, route intraperitoneal; details: in vivo
697 [9] = test: Cytotoxicity against human 697 cells after 72 hrs by MTS assay; assay type: functional, cell-based; details: Homo sapiens, 697, 72 h
Outline: (§2)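 697 (DSMZ) and Raji (ATCC) cells at 200,000 cells/mL; compounds from 2 mM DMSO stock, diluted in 10% DMSO, eight three-fold dilutions giving final 10 to 0.005 µM plus 0; final DMSO 0.5%; vincristine sulfate 25 nM positive control. Quadruplicate wells, 48 and 72 h, 37°C, 5% CO2; MTS read-out; IC50 = 50% growth inhibition, mean ± SD of three independent experiments.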

Mus musculus [10] = test: Toxicity in immunodeficient NCr nu/nu mouse at 5 to 30 mg/kg, ip qd; assay type: organism-based; set-up: dose 5-30 mg/kg, route intraperitoneal; details: in vivo
Outline: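 Female NCr nu/nu mice with ip and sc hollow fibers (HT-29, MCF-7, MDA-MB-435 cells) given compound in 30% cyclodextrin ip once daily at 5, 10, 15, 30 mg/kg; bortezomib 1 mg/kg ip daily in 30% cyclodextrin as positive control; lethality monitored after each injection.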

MDA-MB-435 = test: Antitumor activity against human MDA-MB-435 cells in hollow fiber implanted in immunodeficient NCr nu/nu mouse assessed as reduction in cell growth at 2 mg/kg, ip qd; assay type: functional; set-up: scale not given: the % may be the effect or the level left; details: route intraperitoneal
Raji [11] = test: Cytotoxicity against human Raji cells after 48 hrs by MTS assay; assay type: functional, cell-based; outline: as §2
Raji [12] = test: Cytotoxicity against human Raji cells after 72 hrs by MTS assay; assay type: functional, cell-based; outline: as §2
697 [13] = test: Cytotoxicity against human 697 cells after 48 hrs by MTS assay; assay type: functional, cell-based; details: Homo sapiens, 697, 48 h; outline: as §2
697 [14] = test: Induction of cell death in human 697 cells at 10 uM after 48 to 72 hrs using propidium iodide staining by flow cytometry; assay type: functional
Outline: (§3)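 697 cells at 200,000 cells/mL treated at final 10, 1.11, 0.123, 0.014, 0 µM (from 2 mM stock, 10% DMSO dilutions, final DMSO 0.5%) for 48 and 72 h; vincristine 25 and 5 nM positive control. Same dilutions run in parallel by MTS and by propidium iodide: cells pelleted, resuspended in PI/PBS, 15 min dark at room temperature, flow cytometry; three independent experiments.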

697 [15] = test: Cytostatic activity against human 697 cells assessed as reduction in cell viability at 0.014 to 10 uM after 48 to 72 hrs by MTS assay; assay type: functional, cell-based; outline: as §3

| SMILES | IC50 [1] | Ratio [2] | CD (Mus musculus [3]) | other results |
| --- | --- | --- | --- | --- |
| COc1ccc2c(c1/C=C/C(C)(C)O)O[C@H](c1ccccc1)CC2=O | 47.4 µM | 11.3 | 4.2 µM |  |
| COc1ccc2c(c1/C=C/C(C)(C)OC)O[C@H](c1ccccc1)CC2=O | 49 µM | 5.9 | 8.3 µM |  |
| COc1cc2c(c3c1C(=O)C[C@@H](c1ccccc1)O3)[C@H]1[C@@H](O2)OC(C)(C)[C@@H]1OC(C)=O (stereo in doubt; 2) [listing 1 of 2 here] | 63.9 µM | 376.7 |  |  |
| COc1cc2c(c3c1C(=O)C[C@@H](c1ccccc1)O3)[C@H]1[C@@H](O2)OC(C)(C)[C@@H]1OC(C)=O (stereo in doubt; 2) [listing 2 of 2 here] |  |  | 0.2 µM |  |
| COc1cc2c(c3c1C(=O)C[C@@H](c1ccccc1)O3)[C@H]1[C@@H](O2)OC(C)(C)[C@@H]1OC(C)=O (stereo in doubt; 5) |  |  | > 10 µM |  |
| COc1ccc2c(c1C1=COC(C)(C)C1=O)O[C@H](c1ccccc1)CC2=O [(2S)-2,3-DIHYDROTEPHROGLABRIN] | 23.1 µM | 3.6 | 6.4 µM |  |
| CC1(C)O[C@@H]2Oc3ccc(C(=O)/C=C/c4ccccc4)c(O)c3[C@@H]2[C@H]1O [(+)-TEPHROSONE] | 37.6 µM | 9.9 | 3.8 µM |  |
| C[S@+]([O-])CCCCN=C=S [L-SULFORAPHANE] | 12.1 µM | 23.9 | 0.5 µM |  |
| CC(=O)O[C@H]1C(=O)[C@@]2(C)[C@H]([C@H](OC(=O)c3ccccc3)[C@]3(O)C[C@H](OC(=O)[C@H](O)[C@@H](NC(=O)c4ccccc4)c4ccccc4)C(C)=C1C3(C)C)[C@]1(OC(C)=O)CO[C@@H]1C[C@@H]2O [PACLITAXEL] |  |  |  | selectivity ratio [4]: 38300; IC50 (HT-29 [5]): 0.0006 µM; IC50 [6]: 23 µM |
| C=C(C)[C@H]1Cc2c(ccc3c2O[C@@H]2COc4cc(OC)c(OC)cc4[C@]2(O)C3=O)O1 [ROTENOLONE] | 0.2 µM | 0.6 | 0.4 µM | Activity (HT-29 [7]): inactive; selectivity ratio [4]: 1020; Activity (Mus musculus [8]): Non-toxic; IC50 697 [9]: 0.5 µM; Activity (Mus musculus [10]): Toxic; IC50 (HT-29 [5]): 0.1 µM; Activity (MDA-MB-435): 20%; IC50 (Raji [11]): 5.6 µM; IC50 [6]: 102 µM; IC50 (Raji [12]): 2.4 µM; IC50 697 [13]: 0.7 µM |
| C=C(C)[C@H]1Cc2c(ccc3c2O[C@@H]2COc4cc(OC)c(OC)cc4[C@@H]2C3=O)O1 [ROTENONE] | 0.7 µM | 0.9 | 0.8 µM | selectivity ratio [4]: > 423; IC50 697 [9]: 0.3 µM; IC50 (Raji [11]): 4.2 µM; IC50 [6]: > 127 µM; IC50 (Raji [12]): 1.1 µM; IC50 697 [13]: 0.3 µM |
| COc1cc2c(c(O)c1C(=O)/C=C/c1ccccc1)[C@H]1[C@@H](O2)OC(C)(C)[C@@H]1OC(C)=O [TEPHROPURPURIN] | 18.1 µM | 23.9 | 0.8 µM |  |
| COc1cc2c(cc1OC)[C@]1(O)C(=O)c3ccc4c(c3O[C@@H]1CO2)C=CC(C)(C)O4 [TEPHROSIN] | 13.9 µM | 35.3 | 0.4 µM | Activity 697 [14]: 24%; IC50 697 [9]: 9 µM; IC50 (HT-29 [5]): > 10 µM; IC50 (Raji [11]): > 10 µM; IC50 (Raji [12]): > 10 µM; IC50 697 [13]: 5.4 µM; Activity 697 [15]: Active |
